Source: PubChem BioAssay (several laboratories)
Compounds with a hit are over-represented: about 1.9% of the library has one in this group of screens.
HCV NS3 hel inh = HCV NS3 helicase inhibition; inhibition, % at 10.9 µM; NS3 helicase DNA unwinding, Cy5 molecular beacon fluorescence; hit rate 0.56% among 290,000; AID 1800;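 active = inhibition above the mean of all tested compounds plus 3 SD, set per campaign, cut at about 35% in these data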
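Test system: hepatitis C virus NS3 helicase domain fragment enzyme. Also added: annealed dual-labelled DNA beacon duplex, ATP-started. Timing: 60 min unwinding reaction at 25 °C after ATP addition. Technique: Cy5 fluorescence. Measure: % inhibition of unwinding.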
DNA FID counter = fluorescent intercalator displacement, NS3 helicase counter-screen; inhibition, % at 7.9 µM; hit rate 0.17% among 290,000; DNA fluorescent intercalator displacement, fluorescence; in the data active = inhibition above about 37%;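 also: higher means more ethidium bromide displaced from hairpin DNA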
p-CIP stab down = compounds decreasing mouse p/CIP protein stability; Q05BA5; F442A p/CIP-EGFP cells, EGFP fluorescence, 16 h; decrease of EGFP signal, % at 10 µM; hit rate 0.01% among 290,000; AID 1984;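 active = EGFP signal decrease of at least 30% at 10 µM or well 3 SD below plate mean, unless failing retest; inactive = the rest, including hits failing retest or dose response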
GPR7 antagonist = human neuropeptides B/W receptor 1 antagonism; inhibition, % at 4.4 µM; GPR7-expressing cells, fluorescence antagonist assay; hit rate 1.1% among 290,000; P48145; AID 1861; in the data active = inhibition above about 16%, passing the limit was not always enough;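 also: cells stimulated with the agonist NPW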
Target sequence (P48145 whole entry, looked up): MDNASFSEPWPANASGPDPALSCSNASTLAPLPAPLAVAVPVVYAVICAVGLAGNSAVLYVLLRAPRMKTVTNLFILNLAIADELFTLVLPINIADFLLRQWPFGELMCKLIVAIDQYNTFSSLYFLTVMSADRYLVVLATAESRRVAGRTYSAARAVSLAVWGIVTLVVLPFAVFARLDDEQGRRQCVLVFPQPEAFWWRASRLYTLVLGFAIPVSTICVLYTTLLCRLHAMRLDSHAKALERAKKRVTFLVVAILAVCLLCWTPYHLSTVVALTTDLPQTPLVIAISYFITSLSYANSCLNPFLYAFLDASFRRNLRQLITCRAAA
HCV core dimer = blocks dimerization of HCV core protein | TR-FRET GST/Flag-core106 dimerization, 1536-well | inhibition, % at 5 µM | hit rate 0.33% among 300,000 | AID 1899;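 active = inhibition above the mean of all tested compounds plus 3 SD, set per screening campaign, cut at about 45% in these data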
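Material: Tagged HCV core106 pair (GST and Flag) | Amount: GST-core106 13.5 nM, Flag-core106 17 nM | Medium: KF-containing HEPES buffer, pH 7.45, DTT, CHAPS, BSA | Reagent: Eu donor and XL665 acceptor anti-tag antibodies | Schedule: 4 h at 22.5 °C | Technique: Time-resolved FRET, ex 340 nm, em 617 and 671 nm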
GPR7 antag conf = human GPR7 antagonism, confirmation assay; shares compounds with GPR7 antagonist; GPR7-expressing cells, calcium fluorescence antagonist mode; inhibition, % at 4.4 µM; hit rate 52% among 2,400; in the data active = inhibition above about 24%;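 also: stimulated with the GPR7 agonist NPW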
MCHR1 antag = counter-screen for GPR7 antagonists: antagonists of human MCHR1. inhibition, % at 4.4 µM. MCHR1-expressing cells, fluorescence antagonist assay. shares compounds with GPR7 antagonist. hit rate 62% among 2,400; in the data active = inhibition above about 22%
Of the large screens only hits and unclear results are named; the others gave an inactive call (follow-up assays come after a bar, where shown).

Cc1nc(SCC(=O)Nc2ccccc2C(F)(F)F)c(C#N)c(C)c1CC(=O)c1ccc(Br)cc1	none
Cn1cccc1C(=O)NC(=O)COC(=O)CNC(=O)CNC(=O)c1ccc(Cl)cc1Cl	GPR7 antagonist 27 | GPR7 antag conf inactive | MCHR1 antag inactive
O=C(CCN1C(=O)/C(=C\c2ccccc2)SC1=S)N1CCCCC1	GPR7 antagonist 22 | GPR7 antag conf inactive | MCHR1 antag inactive
CC(C)C1N(C(=O)CN2CCCCC2)CCN1S(=O)(=O)c1ccccc1 (configuration not stated)	GPR7 antagonist 26.6 | GPR7 antag conf inactive | MCHR1 antag inactive
Cc1cc(Cl)ccc1NC(=O)CSc1nnc(Cc2cccs2)n1Cc1ccco1	GPR7 antagonist 23 | GPR7 antag conf 38 | MCHR1 antag 34
COc1ccccc1C(=O)CN1C(=O)NC2(CCc3ccccc32)C1=O (configuration not stated)	none (no result: HCV NS3 hel inh, DNA FID counter, p-CIP stab down, GPR7 antagonist)
N#Cc1ccc(COC(=O)c2cnc3ccccc3n2)cc1	none
O=C1/C(=N\O)Cc2ccccc21	GPR7 antagonist 27.3 | GPR7 antag conf inactive | MCHR1 antag inactive
O=[N+]([O-])c1ccc(Cl)c(NC(=S)N2CCCC2)c1	none
COc1ccc(CCN2CC(C(=O)N(C)CCc3cn[nH]c3)CCC2=O)cc1 (configuration not stated)	none (no result: HCV core dimer)
OCCN1CCN(CC(O)COc2ccc(C34CC5CC(CC(C5)C3)C4)cc2)CC1 (configuration not stated)	GPR7 antagonist 40 | GPR7 antag conf 35 | MCHR1 antag 51
CC(C)CCNC(=O)c1ccc(OC2CCN(S(=O)(=O)N(C)C)CC2)cc1	GPR7 antagonist 25 | GPR7 antag conf inactive | MCHR1 antag inactive
CNC(=O)/C(C#N)=C/c1c(N(Cc2ccccc2)Cc2ccccc2)nc2c(C)cccn2c1=O	GPR7 antagonist 39.2 | GPR7 antag conf inactive | MCHR1 antag 48.7
O=[N+]([O-])c1ccc(N2CCN(C(=S)NCc3ccc(Cl)cc3)CC2)cc1	GPR7 antagonist 51 | GPR7 antag conf 81 | MCHR1 antag 87
CC(C)(C)C1CCC(OC(=O)CN2CCCCC2)CC1 (configuration not stated)	none
COc1ccc(S(=O)(=O)N2CCC(C(=O)NCc3ccco3)CC2)cc1	GPR7 antagonist 80 | GPR7 antag conf 24 | MCHR1 antag inactive
CC(C)[C@@H]1CC[C@@H](C)C[C@H]1OC(=O)C[n+]1cc(-c2ccc(Cl)cc2)n2c1CCCCC2	GPR7 antagonist 58 | GPR7 antag conf 65 | MCHR1 antag 83
Cc1noc(C)c1COc1ccccc1C(=O)N(C)CC(=O)Nc1ccc(F)cc1	none (no result: HCV NS3 hel inh, DNA FID counter, p-CIP stab down, GPR7 antagonist)
CCCCCCN1C=CC(=C/C=C(\C#N)C(=O)OCC)C=C1	GPR7 antagonist 30 | GPR7 antag conf 47 | MCHR1 antag 64
Cc1ccc(C(=O)O[C@H](C(=O)O)[C@H](OC(=O)c2ccc(C)cc2)C(=O)O)cc1	none
COc1ccc(C(=O)CSc2nnc(CN3CCCC3)n2-c2ccc(F)cc2)c(OC)c1	none
COCc1cc(C)nc(SCc2ccccc2Cl)c1C#N	none
CN(C(=O)CSc1nc(-c2ccc(C(C)(C)C)cc2)c(C#N)c(=O)[nH]1)C1CCCCC1	none
COc1ccccc1Cn1c(CCCO)nc2ccccc21	none | GPR7 antag conf inactive | MCHR1 antag inactive
COC(=O)C1CCCCN1C(=O)c1ccc2oc(C(C)C)nc2c1 (configuration not stated)	GPR7 antagonist 26 | GPR7 antag conf inactive | MCHR1 antag inactive
COc1ccc(C(NC(=O)C(C)C)c2c(O)ccc3ccccc23)cc1 (configuration not stated)	none
COc1ccc(C(=O)NC=C2C(=O)OC(C)(C)OC2=O)cc1	none
C=CCNCCOCCOc1ccc(Cl)cc1C(C)(C)C	none
CCCc1nc2ccccc2n1Cc1ccccc1OC	none
CN(C(=O)c1cc([N+](=O)[O-])ccc1N1CCCC1)C1CCCCC1	GPR7 antagonist 34 | GPR7 antag conf 29 | MCHR1 antag 24
CCOC(=O)/C(=C/C1=CC(=C/N(C)C)/C(=O)O1)C(C)=O	none
Cc1ccc(S(=O)(=O)NCc2ccccc2)s1	none
CCOc1ccc(NC(=S)N2CCC(NC(=O)C3CCCCC3)CC2)cc1	GPR7 antagonist 28 | GPR7 antag conf inactive | MCHR1 antag inactive
CCOc1ccccc1NC(=O)CSc1nc(=O)n(CCCN2CCOCC2)c2c1CCCC2	none (no result: HCV NS3 hel inh, DNA FID counter, p-CIP stab down, GPR7 antagonist)
N#Cc1ccc(CSc2nnc(Cc3cccs3)n2Cc2ccco2)cc1	GPR7 antagonist 25 | GPR7 antag conf 28 | MCHR1 antag inactive
O=C(/C=C\Nc1ccccn1)c1ccccc1	none
N/C(=N\c1nc2c(c(=O)[nH]1)CCCC2)Nc1ccccc1	GPR7 antagonist 31 | GPR7 antag conf inactive | MCHR1 antag inactive
N=c1n(CCO)c2ccccc2n1CCOc1ccc(Cl)cc1Cl	GPR7 antagonist 30.7 | GPR7 antag conf 57.5 | MCHR1 antag 43.0
COc1cccc(NC(=O)Nc2nc(-c3ccc(OC)c(OC)c3)cs2)c1	GPR7 antagonist 74 | GPR7 antag conf 92 | MCHR1 antag 93
COc1cccc(Oc2nnnn2-c2ccccc2)c1	none
CCCOc1ccc(N2C(=O)CC(NCC(=O)OCC)C2=O)cc1 (configuration not stated)	none (no result: HCV NS3 hel inh, DNA FID counter, p-CIP stab down, GPR7 antagonist)
COc1cc(NC(=O)CC(C)S(=O)(=O)c2ccc3c(c2)NC(=O)CO3)cc(OC)c1OC (configuration not stated)	none
COc1ccccc1CC(=O)N1CCN(c2ccc([N+](=O)[O-])cc2)CC1	GPR7 antagonist 25 | GPR7 antag conf inactive | MCHR1 antag 36
NS(=O)(=O)c1ccc(NC(=S)NCc2cccc(Cl)c2)cc1	GPR7 antagonist 28 | GPR7 antag conf inactive | MCHR1 antag 41
Cc1cc(OCC(=O)Nc2ccncc2)ccc1Br	GPR7 antagonist 23 | GPR7 antag conf 36 | MCHR1 antag 50
O=C(Nc1ccc2c(c1)C(=O)NC2=O)c1ccccc1	none
Cc1ccc(NC(=O)CNCc2cccs2)cc1Br	none
Cc1ccc(-n2nc(C)c3onc(C)c3c2=O)cc1	none
O=C(Nc1nc(-c2ccc(S(=O)(=O)N3CCOCC3)cc2)cs1)c1ccccc1	GPR7 antagonist 34 | GPR7 antag conf 61 | MCHR1 antag 76
